MIN6 prolif = MIN6 beta-cell proliferation induction | 330,000 tested, 0.29% active | MIN6 cells proliferation, ATPlite luminescence, 48 h; cells starved in 0.2% serum; 100% = growth in 10% serum | AID 2380 | proliferation, % at 10 µM;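 active = compounds whose signal lies at least 3.5 SD above the mean of all wells on their plate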;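 note: 0% = DMSO-treated cells in low-serum medium and 100% = 10% serum control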
CendR NRP1 mod = NRP-1/CendR interaction modulation; inhibition, % at 25 µM; 360,000 tested, 0.85% active; FAM-RPARPAR peptide binding to NRP-1, fluorescence polarization; O14786;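 active = inhibition or corrected inhibition above about 18%, plus a signal ratio from 0.5 to 1.5, limit read from the data, passing the limit was not always enough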
SENP1 FRET inh = inhibitors of human SENP1 SUMO protease catalytic domain | Q9P0U3 | recombinant SENP1 catalytic domain, CyPet-SUMO1-YPet FRET cleavage | inhibition, % at 10 µM | 360,000 tested, 0.21% active | AID 624204;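 active = inhibition at least 30% at 10 µM, raw YFP signal under a set limit, fluorescence ratio 0.5 to 1.5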;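 note: 0% = enzyme with DMSO and 100% = no enzyme wells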
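Controls: no-enzyme wells low, DMSO-plus-enzyme wells high control. Test system: human recombinant His6-tagged SENP1 catalytic domain enzyme. Reagent: SFCypet-SUMO1-SFYpet FRET protein substrate, 25 nM final. Doses: one dose per compound, 10 µM, 0.5% DMSO. Detection: FRET, CFP and YFP emission. Timing: 50 min reaction at room temperature.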
Myeloid diff 2 = myeloid differentiation induction | ER-HoxA9 myeloid progenitors, lysozyme-GFP differentiation, flow cytometry | calls only at 10 µM | 360,000 tested, 1% active;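 active = normalized GFP-positive differentiation at or above the plate's own cutoff, the solvent-only control mean plus 3 SD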;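 note: cells exposed to compound for four days before flow analysis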
MT1-MMP act inh = MT1-MMP (human) activation inhibition | HT1080 RFP-PRO-GFP cells, GFP/RFP ratio fluorescence, overnight; percent of plate control window, DMSO zero | 360,000 tested, 0.061% active | GFP/RFP ratio change, % at 20 µM | P50281;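 active = GFP/RFP ratio change of at least 30% with cell ATP level not reduced by more than half and red fluorescence within 50% of control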
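Compound: 20 µM single dose, 1% DMSO / System: HT1080 RFP-PRO-GFP cells / Controls: DMSO and RFP-L50D-GFP cell wells / Read-out basis: GFP/RFP fluorescence ratio / Schedule: overnight compound exposure at 37 °C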
DAGLB inhibitor = diacylglycerol lipase beta (human) inhibition; HEK293T DAGLB membrane lysate, EnzChek fluorogenic substrate; 340,000 tested, 0.059% active; AID 504411; Q8NCG7; inhibition, % at 5.17 µM; in the data active = inhibition above about 34%;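 note: 0% = enzyme with vehicle and 100% = wells lacking enzyme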
Starred values were filed as active, the others as inactive; i = inactive; nt = not tested or not shown; + = active, no number. An excerpt weighted towards active compounds, which were near 2.4% of everything screened.

SMILES	MIN6 prolif	CendR NRP1 mod	SENP1 FRET inh	Myeloid diff 2	MT1-MMP act inh	DAGLB inhibitor
Cc1cc(NC(=O)CSc2nc(-c3cccs3)cc(C(F)(F)F)n2)no1	-4.2	-2.6	1.6	+	-0.8	1.4
COC(=O)C1(C(=O)OC)C[C@H](c2ccc(OC)cc2)N(Cc2ccccc2OC)[C@@H]1c1ccc(OC)cc1	nt	-8.5	1.1	i	4.6	nt
O=C(COc1ccc(S(=O)(=O)N2CCCC2)cc1)Nc1ccc2c(c1)OCCO2	-3.5	36.4*	2.4	i	0.9	-1.0
OCC[C@H]1C[C@H](O)[C@@H](O)[C@@]2(OCc3ccccc32)O1	-3.7	15.2	-1.4	i	-1.4	-3.7
CCCS(=O)(=O)NC(=O)C1(C)CCN(C(=O)c2ccc(C(=O)OC)cc2)C1 (stereo unspecified)	nt	-8.4	1.5	i	5.1	nt
NC(=O)C1CCN(c2nc(-c3ccc4occc(=O)c4c3)cs2)CC1	-0.9	24.8*	-2.7	i	7.9	-0.7
CNC(=S)N1N=C(c2ccc(Br)cc2)CC1c1ccc(N(C)C)cc1 (stereo unspecified)	-0.6	32.5*	-29.4	i	-2.5	-3.5
COc1ccccc1NC(=O)Nc1cc(C(C)(C)C)nn1C	-3.0	10.0	-0.6	i	1.5	-1.6
CC1CC(=O)Nc2ccccc2N1C(=O)COc1ccc2ccccc2c1 (stereo unspecified)	0.6	0.3	-8.4	i	3.1	0.7
C[C@@]12C(=O)N(CC3CC3)CC(=O)N1[C@H](/C=C/c1ccccc1)[C@@H]1C(=O)N(c3ccccc3)C(=O)[C@@H]12	-1.4	27.9*	-3.2	i	-5.7	0.9
CSc1ccc(CN2CCC(C)(Oc3ccc4ccccc4c3)C2)cc1 (stereo unspecified)	nt	-5.2	-1.8	+	1.0	nt
COc1cc(/C=C2/SC(=S)N(Cc3ccccc3)C2=O)cc(Cl)c1O	nt	120.4	83.7	+	9.5	-12.4
O=C(O)c1ccc(NC2=C/C(=N/S(=O)(=O)c3ccccc3)c3ccccc3C2=O)cc1	-5.2	36.6*	2.2	i	-1.5	14.2
Cc1c(OCC(=O)NCC(O)c2ccccc2)ccc2c3c(c(=O)oc12)CCCC3 (stereo unspecified)	4.9	4.0	0.1	i	-0.9	0.2
CCN1CCN(C(c2cc3cccc(C)c3[nH]c2=O)c2nnnn2Cc2ccccc2)CC1 (stereo unspecified)	1.5	38.9*	-17.5	i	-6.0	1.6
Brc1ccc(C2=CC(c3cccs3)n3ncnc3N2)cc1 (stereo unspecified)	-4.2	127.4	-23.3	+	-269.3	-236.5
CSc1ccccc1NC(=O)CN(C)C(=O)COc1cccc2cccnc12	-3.8	27.4*	2.0	i	-8.0	1.1
Cc1ccc(-n2nnnc2-c2ccccc2)cc1	4.4	3.4	0.5	i	5.9	-0.1
CN(C)c1ccc2nc3c(=O)[nH]c(=O)nc-3n(CC(O)C(O)C(O)CO)c2c1 (stereo unspecified)	-4.3	146.4	60.5*	i	-21.1	-16.9
CN1CCN(C(=O)c2ccc(COc3ccc(C(C)(C)C)cc3)o2)CC1	-5.8	23.4*	-8.5	i	8.0	-4.2
COc1cc(NC(=O)c2noc3c2CCCC3)c(OC)cc1Cl	-0.9	-2.3	0.9	i	-3.8	-11.9
CCN(CC)C(=O)c1cccc(-c2csc(C(NC(C)=O)c3cccc(OC)c3)n2)c1 (stereo unspecified)	nt	22.5*	2.0	i	3.0	nt
O=C(CCn1c(=O)c2cccn2c2ccccc21)Nc1ccc(F)cc1	0.6	17.3	-1.8	i	0.5	-2.3
CC(C)(C)N1CC(OC(N)=O)C1	-5.4	4.2	1.7	+	2.6	-2.0
Cc1cc(C)n(-c2nc(C)nc(NCc3ccccc3)n2)n1	-1.5	0.3	2.6	i	-3.9	-2.5
COc1cccc(C(C)(O)c2nc(-c3cccc(C(C)C)c3)cs2)c1 (stereo unspecified)	nt	-4.8	1.8	i	2.8	nt
OCC[C@@H]1C[C@@H](O)[C@H](O)[C@@]2(CCCO2)O1	-0.2	-3.6	3.1	i	-1.0	-3.6
Cc1ccccc1CSCc1nc(N)nc(Nc2ccccc2C)n1	5.0	10.3	1.8	i	1.0	2.1
CCCCN(CC)CCNC(=O)c1cc2cc3ccc(Cl)cc3nc2o1	-4.3	15.7	-1.2	+	-2.8	1.0

Screens deposited in PubChem by several laboratories.
